According to ChEMBL document CHEMBL5214982, “Identification and Biochemical Characterization of Pyrrolidinediones as Novel Inhibitors of the Bacterial Enzyme MurA” (J Med Chem, 2022):
Active and inactive are the calls of the source. The rule behind the calls is not given here.

Tests used:
[1] = molecular target: UDP-N-acetylglucosamine 1-carboxyvinyltransferase (Escherichia coli K-12) (UniProt P0A749); assay: Inhibition of wild type his tagged Escherichia coli K12 MurA at 20 uM using UDP-N-acetylglucosamine as substrate preincubated with substrate for 30 mins prior to compound addition for 15 mins followed by DTT and PEP addition and measured after 30 mins by malachite green based microplate reader analysis relative to control; conditions: time 45.0 min
[2] = molecular target: UDP-N-acetylglucosamine 1-carboxyvinyltransferase (Escherichia coli K-12, UniProt P0A749); assay: Inhibition of wild type his tagged Escherichia coli K12 MurA using UDP-N-acetylglucosamine as substrate […] for 15 mins followed by DTT and PEP addition and measured after 30 mins by malachite green based microplate reader analysis
[3] = Stability in human plasma assessed as degradation at measured after 4 hrs by HPLC-MS analysis; type: ADME, cell-free; conditions: read-out: Drug degradation
[4] = Stability in human plasma assessed as half life at by HPLC-MS analysis; type: ADME, cell-free
[5] = Stability in human S9 fractions assessed as half life at by HPLC-MS analysis; type: ADME, subcellular, Liver, S9 fraction
[6] = Stability in human S9 fractions assessed as degradation at measured after 2 hrs by HPLC-MS analysis; type: ADME, subcellular, Liver, S9 fraction; conditions: read-out: Drug degradation
HepG2 = assay: Cytotoxicity against human HepG2 cells at upto 100 uM incubated for 24 hrs by MTT assay; type: toxicity, cell-based; conditions: hepg2, 24 h
In short: (§1)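 MRC-5 (20,000/well) or HepG2 (25,000/well) seeded, treated next day for 24 h with eight concentrations up to 100 μM (DMSO solutions). Viability by MTT: medium replaced with 0.5 mg/ml MTT in DMEM, cells lysed in DMSO, absorbance at 560 nm. Three independent experiments.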

MRC5 = assay: Cytotoxicity against human MRC5 cells at upto 100 uM incubated for 24 hrs by MTT assay; type: toxicity, cell-based; conditions: mrc5, 24 h; in short: as §1
[7] = molecular target: UDP-N-acetylglucosamine 1-carboxyvinyltransferase (Escherichia coli K-12) (UniProt P0A749); assay: Inhibition of wild type his tagged Escherichia coli K12 MurA at 0.2 uM using UDP-N-acetylglucosamine as substrate preincubated with substrate for 15 mins prior to compound addition for 15 mins followed by DTT and PEP addition by dilution assay
In short: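 His-tagged WT MurA (30 μg) preincubated with 400 μM UNAG for 15 min, then with inhibitor (10 μM) for another 15 min. Mixture diluted 1:50 into master mix of 150 μM UNAG, 150 μM PEP, 2 mM DTT and 25 mM Tris-HCl pH 7.5 (final), giving 0.2 μM inhibitor; incubated 37°C 30 min. Malachite green/molybdate stop, A625 after 5 min, minus no-enzyme blank; three independent experiments.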

[8] = tested on: UDP-N-acetylglucosamine 1-carboxyvinyltransferase (Escherichia coli K-12), P0A749 [C115D]; assay: Inhibition of […] his tagged Escherichia coli K12 MurA C115D mutant at 2 uM using UDP-N-acetylglucosamine as substrate in presence of DTT and PEP by microplate reader analysis relative to control; conditions: time 45.0 min
In short: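 His-tagged C115D MurA preincubated directly with compounds (no UNAG preincubation) 15 min rt; fosfomycin and test compound each 2 μM final, 2% DMSO. Master mix added: 150 μM UNAG, 150 μM PEP, 2 mM DTT, 25 mM Tris-HCl pH 7.5; 37 °C 30 min. Malachite green/molybdate stop, A625 after 5 min, no-enzyme background subtracted; three independent experiments.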

[9] = molecular target: UDP-N-acetylglucosamine 1-carboxyvinyltransferase (Escherichia coli K-12) (UniProt P0A749); assay: Inhibition of wild type his tagged Escherichia coli K12 MurA at 2 uM using UDP-N-acetylglucosamine as substrate […] for 15 mins followed by DTT and PEP addition and measured after 30 mins by malachite green based microplate reader analysis relative to control; conditions: time 45.0 min

Sequence of UDP-N-acetylglucosamine 1-carboxyvinyltransferase (P0A749 whole entry): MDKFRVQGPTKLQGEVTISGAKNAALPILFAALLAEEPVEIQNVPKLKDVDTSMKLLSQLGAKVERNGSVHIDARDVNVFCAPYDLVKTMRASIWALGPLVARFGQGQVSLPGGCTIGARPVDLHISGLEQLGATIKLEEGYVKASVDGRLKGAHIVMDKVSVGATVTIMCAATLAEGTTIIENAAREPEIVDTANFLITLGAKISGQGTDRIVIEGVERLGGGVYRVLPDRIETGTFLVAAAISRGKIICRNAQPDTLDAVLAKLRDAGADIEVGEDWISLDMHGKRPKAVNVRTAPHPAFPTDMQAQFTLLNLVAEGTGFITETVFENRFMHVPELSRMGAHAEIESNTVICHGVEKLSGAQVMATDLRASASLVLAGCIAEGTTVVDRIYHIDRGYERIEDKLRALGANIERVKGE
Sequence of UDP-N-acetylglucosamine 1-carboxyvinyltransferase (Escherichia coli K-12) (P0A749 whole entry): as above
Sequence of UDP-N-acetylglucosamine 1-carboxyvinyltransferase (Escherichia coli K-12), P0A749 [C115D] (P0A749 whole entry C115D): as the sequence (P0A749 whole entry) above, with C115D counted along it

| Structure (SMILES) | inhibition [1] | IC50 [2] | also measured |
| --- | --- | --- | --- |
| CCOC(=O)C1=C(O)C(=O)N(c2nc3cc(C)c(C)cc3s2)C1c1ccc(-c2ccccc2)cc1 (centres undefined) | 85% | 5.8 µM |  |
| Cc1ccc2nc(N3C(=O)C(O)=C(C(=O)OC(C)(C)C)C3c3ccccc3)sc2c1 (centres undefined) | 38% |  |  |
| Cc1cccc2sc(N3C(=O)C(O)=C(C(=O)OC(C)(C)C)C3c3ccccc3)nc12 (centres undefined) | 67% | 11 µM |  |
| Cc1ccc2nc(N3C(=O)C(O)=C(C(=O)OCCO)C3c3ccc(-c4ccc(Cl)cc4)o3)sc2c1 (centres undefined) | 43% |  |  |
| CCOC(=O)C1=C(O)C(=O)N(c2nc3ccc(C)cc3s2)C1c1ccc2ccccc2c1 (centres undefined) | 44% |  |  |
| CCOC(=O)C1=C(O)C(=O)N(c2nc3ccc(C)cc3s2)C1c1ccc(-c2ccc(Cl)cc2)o1 (centres undefined) | 75% | 9.9 µM |  |
| CCOC(=O)C1=C(O)C(=O)N(c2nc3c(Cl)cccc3s2)C1c1ccccc1 (centres undefined) | 18% |  |  |
| CC(C)(C)OC(=O)C1=C(O)C(=O)N(c2nc3ccc(Cl)cc3s2)C1c1ccccc1 (centres undefined) | 38% |  |  |
| CCCCNc1ccc(C(=O)OCCN(C)C)cc1 [TETRACAINE] |  |  | metabolised at 4 h [3]: 100%; t1/2 [4]: 20 min |
| CCOC(=O)C1=C(O)C(=O)N(c2nc3ccc(C)cc3s2)C1c1ccccc1-c1ccccc1 (centres undefined) | 57% | 17 µM |  |
| CCOC(=O)C1=C(O)C(=O)N(c2nc3ccc(Cl)cc3s2)C1c1ccccc1 (centres undefined) | 14% |  |  |
| CCOC(=O)C1=C(O)C(=O)N(c2nc3ccc(C)cc3s2)C1c1ccc(OC)c2ccccc12 (centres undefined) | 74% | 9.5 µM |  |
| CCOC(=O)C1=C(O)C(=O)N(c2nc3c(ccc4ccccc43)s2)C1c1ccccc1 (centres undefined) | 36% |  |  |
| CCOC(=O)C1=C(O)C(=O)N(c2nc3c(Cl)cccc3s2)C1c1ccc(-c2ccccc2)cc1 (centres undefined) | 73% | 7 µM |  |
| CCOC(=O)C1=C(O)C(=O)N(c2nc3ccc(Br)cc3s2)C1c1ccc(-c2ccccc2)cc1 (centres undefined) | 52% | 21 µM |  |
| CCOC(=O)C1=C(O)C(=O)N(c2nc3ccc(C)cc3s2)C1c1ccc(-c2ccc(Cl)nn2)cc1 (centres undefined) | 36% |  |  |
| CCOC(=O)C1=C(O)C(=O)N(c2nc3ccc(C)cc3s2)C1c1ccccc1 (centres undefined) | 26% |  |  |
| CCOC(=O)C1=C(O)C(=O)N(c2ccc(-c3ccccc3)cc2)C1c1ccccc1 (centres undefined) | 19% |  |  |
| C[C@]12CC[C@H]3[C@@H](CCC4=CC(=O)CC[C@@]43C)[C@@H]1CC[C@@H]2O [TESTOSTERONE] |  |  | t1/2 [5]: 5.9 min; metabolised at 2 h [6]: 89% |
| CCOC(=O)C1=C(O)C(=O)N(c2nc3ccc(C)cc3s2)C1c1ccc(-c2ccccc2)cc1 (centres undefined) | 76% | 8.5 µM |  |
| CCOC(=O)C1=C(O)C(=O)N(c2nc3ccccc3s2)C1c1ccc(-c2ccccc2)cc1 (centres undefined) | 45% |  |  |
| CCOC(=O)C1=C(O)C(=O)N(c2nc3c(F)cc(F)cc3s2)C1c1ccc(-c2ccccc2)cc1 (centres undefined) | 76% | 7.5 µM |  |
| CCOC(=O)C1=C(O)C(=O)N(c2nc3ccc(C)cc3s2)C1c1ccc(-c2ccccc2)o1 (centres undefined) | 37% |  |  |
| CCOC(=O)C1=C(O)C(=O)N(Cc2ccc(Cl)cc2)C1c1ccc(-c2ccccc2)cc1 (centres undefined) | 40% |  |  |

| Structure (SMILES) | inhibition [1] | IC50 [2] | also measured |
| --- | --- | --- | --- |
| CCOC(=O)C1=C(O)C(=O)N(c2ccc(Cl)cc2)C1c1ccc(Cl)cc1 (centres undefined) | 14% |  |  |
| CCOC(=O)C1=C(O)C(=O)N(c2nc3ccc(C)cc3s2)C1c1cccc2ccccc12 (centres undefined) | 54% | 15 µM |  |
| CCOC(=O)C1=C(O)C(=O)N(c2nc3ccc(C)cc3s2)C1c1ccccc1-c1cccs1 (centres undefined) | 50% | 22 µM |  |
| COC(=O)C1=C(O)C(=O)N(c2nc3ccc(C)cc3s2)C1c1ccc(-c2ccc(Cl)cc2)o1 (centres undefined) | 59% | 16 µM |  |
| CCOC(=O)C1=C(O)C(=O)N(c2nc3ccc(C)cc3s2)C1c1ccc(-c2ccc(C(F)(F)F)cc2Cl)o1 (centres undefined) | 94% | 4.8 µM |  |
| CCOC(=O)C1=C(O)C(=O)N(c2nc3ccc(Cl)cc3s2)C1c1ccc(Cl)cc1 (centres undefined) | 34% |  |  |
| CCOC(=O)C1=C(O)C(=O)N(c2nc3ccc(C(F)(F)F)cc3s2)C1c1ccc(-c2ccccc2)cc1 (centres undefined) | 70% | 6.1 µM |  |
| CCOC(=O)C1=C(O)C(=O)N(c2nc3c(C)cccc3s2)C1c1ccccc1 (centres undefined) | 0% |  |  |
| CCOC(=O)C1=C(O)C(=O)N(c2nc3ccc(C)cc3s2)C1c1cccnc1 (centres undefined) | 29% |  |  |
| CCOC(=O)C1=C(O)C(=O)N(c2nc3ccc(C)cc3s2)C1c1nc2ccccc2s1 (centres undefined) | 12% |  |  |
| CCOC(=O)C1=C(O)C(=O)N(c2nc3c(OC)cccc3s2)C1c1ccc(-c2ccccc2)cc1 (centres undefined) | 31% | 25 µM |  |
| CCOC(=O)C1=C(O)C(=O)N(c2nc3ccc(Cl)cc3s2)C1c1ccc(-c2ccccc2)cc1 (centres undefined) | 78% | 5.1 µM | Activity (HepG2): Non-Toxic; Activity (MRC5): Non-Toxic |
| CCOC(=O)C1=C(O)C(=O)N(c2nc3ccc(OC)cc3s2)C1c1ccc(-c2ccccc2)cc1 (centres undefined) | 51% | 22 µM |  |
| CCOC(=O)C1=C(O)C(=O)N(c2nc3ccc(C)cc3s2)C1c1ccc(O)cc1 (centres undefined) | 23% |  |  |
| CCOC(=O)C1=C(O)C(=O)N(c2nc3ccc(C)cc3s2)C1c1cc(-c2ccccc2)cs1 (centres undefined) | 72% | 9.9 µM |  |
| CCOC(=O)C1=C(O)C(=O)N(c2nc3ccc(C)cc3s2)C1c1ccc2cc(O)ccc2c1 (centres undefined) | 43% |  |  |
| CCOC(=O)C1=C(O)C(=O)N(c2nc3ccc(Oc4ccccc4)cc3s2)C1c1ccccc1 (centres undefined) | 53% | 17 µM |  |
| CCOC(=O)C1=C(O)C(=O)N(c2ccccc2)C1c1ccc(-c2ccccc2)cc1 (centres undefined) | 13% |  |  |
| CCOC(=O)C1=C(O)C(=O)N(c2nc3ccc(C)cc3s2)C1c1ccco1 (centres undefined) | 21% |  |  |
| CCOC(=O)C1=C(O)C(=O)N(c2nc3ccc(C)cc3s2)C1c1cccs1 (centres undefined) | 14% |  |  |
| CCOC(=O)C1=C(O)C(=O)N(c2nc3ccccc3s2)C1c1ccccc1 (centres undefined) | 0% |  |  |
| C[C@@H]1O[C@@H]1P(=O)(O)O [FOSFOMYCIN] | 78% | 5.3 µM | inhibition [7]: Active; inhibition [8]: -4%; inhibition [9]: 31% |
| CCOC(=O)C1=C(O)C(=O)N(c2nc3c(s2)CCCC3)C1c1ccccc1 (centres undefined) | 14% |  |  |
